High-throughput results as filed in PubChem BioAssay.
Many of the other results were omitted from the sample, so hits are more common in it than they were.
H69AR inhibit: proliferation blockers of H69AR lung cancer cells, primary screen, cell-based, human, 86K library; H69AR lung tumor viability, ATP luminescence, 72 h; stronger effect = lower value; viability, % at 10 µM; 85,000 compounds, 6% hits; AID 598, 2007;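 active means viability at or below 40%; inactive means viability above 40%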;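 further: multidrug resistant small cell line overexpressing MRP-1 efflux transporter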
Fibroblast inh: antiproliferative effect on LL 47 fibroblasts – human, LL 47 cells, CellTiter-Glo luminescence, primary screen; LL 47 human lung fibroblast viability, ATP luminescence; stronger effect = lower value; viability, % at 10 µM; 85,000 compounds, 1.1% hits; AID 719, 2007;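 active means viability at or below 50% in the single dose screen; inactive means viability above 50%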;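 further: compound exposure lasted 72 h before the ATP readout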
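Material: human lung fibroblast line LL 47, low passage; Evaluation: viability percentage against median untreated-cell control; Buffer or medium: 15% FBS in IMEM; Incubation: 72 h compound exposure at 37 °C after overnight plating; Dosing: 0.1% DMSO in all compound wells; Measured by: CellTiter-Glo luminescence.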
Calb biofilm kill: clotrimazole potentiators killing Candida biofilms, primary screen, with clotrimazole, Alamar Blue. C. albicans biofilm + clotrimazole. 85,000 compounds, 0.14% hits. inhibition, % at 6 µM;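 active means inhibition above 20%; inactive means inhibition below 20%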;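 further: preformed 24 hr biofilms exposed to compound for 48 hr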
bCat KO growth: primary screen for growth suppressors in beta-catenin knockout HCT116 cells (colon tumor, human); HCT116 beta-catenin knockout viability, CellTiter-Glo, 60 h; stronger effect = lower value; viability, % at 10 µM; 140,000 compounds, 1.5% hits;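 active means viability at or under a set limit, the compound median less 4 SD, cut at about 6% in these data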
HUVEC prolif 384: inhibitors of HUVEC proliferation, primary screen, cell-based, 384-well; CellTiter-Glo luminescence, 72 h; stronger effect = lower value; viability, % at 10 µM (by protocol); 86,000 compounds, 1.1% hits;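 active means viability at or below 30%; inactive means viability above 30%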
PTEN del growth: growth suppression of PTEN-null HCT116, primary screen, cell-based, CellTiter-Glo | HCT116 PTEN-null viability, 60 h; stronger effect = lower value | viability, % at 10 µM | 140,000 compounds, 1.2% hits;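 active means viability at or below a set limit, 4 SD under the median of all tested compounds, cut at about 3.7% in these data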;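 further: PTEN knockout HCT116 line with beta catenin targeted HCT116 as companion control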
Each line names hits and unclear results; the compound was inactive in the other large screens.

COC(=O)c1oc2ccc(Br)cc2c1NC(=O)c1ccccc1	H69AR inhibit 30
COc1cccc(/C=N/Nc2nc3ccccc3n3cnnc23)c1O	bCat KO growth 5.8 (no result: H69AR inhibit, Fibroblast inh, Calb biofilm kill, HUVEC prolif 384)
CCCCNC(=O)NC1(C(F)(F)F)Oc2ccccc2O1	H69AR inhibit 22
CCN(CC)CC(C)CNC(=O)CN1C(=O)CSc2ccc(S(=O)(=O)N3CCOCC3)cc21 (stereo not given)	none (no result: H69AR inhibit, Fibroblast inh, Calb biofilm kill, HUVEC prolif 384)
Brc1ccc2c(c1)C(C1=NCCN1)c1ccccc1CS2 (stereo not given)	none (no result: H69AR inhibit, Fibroblast inh, Calb biofilm kill, HUVEC prolif 384)
Clc1cc(Cl)cc(C2=NCCC(c3ccccc3)O2)c1 (stereo not given)	none (no result: H69AR inhibit, Fibroblast inh, Calb biofilm kill, HUVEC prolif 384)
Cc1ccc(CNC(=O)c2cc3c(=O)n(C)c4ccccc4c3n2C)cc1	none
Oc1ccc(/C=N/Nc2cc(N3CCOCC3)nc(N3CCOCC3)n2)cc1O	bCat KO growth 3.0 (no result: H69AR inhibit, Fibroblast inh, Calb biofilm kill, HUVEC prolif 384)
Cc1ccc(Cn2nc(C)c(NC(=O)c3cc(-c4ccc5c(c4)OCO5)on3)c2C)cc1	H69AR inhibit 7.4
CCC(=O)Oc1ccc(C(=O)Nc2ccc3c(c2)C(=O)N(C2CCCCC2)C3=O)cc1	H69AR inhibit 5.3
O=S(=O)(c1ccc(Br)cc1)N1CCN(c2ccc3nnc(-c4ccccc4)n3n2)CC1	H69AR inhibit 30
CC(C)Cn1c(N)c(C(=O)COC(=O)CC23CC4CC(CC(C4)C2)C3)c(=O)n(C)c1=O	none
O=C(Nc1ccc(NC(=O)c2sc3ccccc3c2Cl)cc1)c1ccco1	bCat KO growth 1.4, PTEN del growth 1.5 (no result: H69AR inhibit, Fibroblast inh, Calb biofilm kill, HUVEC prolif 384)
O=C(c1ccc(Cl)c(S(=O)(=O)NCc2ccco2)c1)N1CCN(c2ccccc2F)CC1	H69AR inhibit 21
CCCCCCCCCC(=O)N/N=C/c1ccc(C)s1	none (no result: H69AR inhibit, Fibroblast inh, Calb biofilm kill, HUVEC prolif 384)
CCN(C(=O)CN1CCN(S(=O)(=O)c2ccccc2C(F)(F)F)CC1)c1c(N)n(Cc2ccccc2)c(=O)[nH]c1=O	none (no result: H69AR inhibit, Fibroblast inh, Calb biofilm kill, HUVEC prolif 384)
COc1cccc(/C=N/Nc2ncnc3scc(-c4ccccc4)c23)c1O	none (no result: H69AR inhibit, Fibroblast inh, Calb biofilm kill, HUVEC prolif 384)
CN(C)S(=O)(=O)n1cnc2ccccc21	none
COc1cc(/C=C/C(=O)c2ccc(O)cc2)ccc1OCC#N	bCat KO growth 2.7, PTEN del growth 1.7 (no result: H69AR inhibit, Fibroblast inh, Calb biofilm kill, HUVEC prolif 384)
CCc1nnc(NC(=O)c2ccc3c(c2)C(=O)N(CC)C3=O)s1	none
Cc1ccc(C(=O)NCc2ccco2)cc1S(=O)(=O)Nc1cccc(Cl)c1	none (no result: H69AR inhibit, Fibroblast inh, Calb biofilm kill, HUVEC prolif 384)
Cc1cc(/C=N/n2cnnc2)c(C)n1-c1ccc(OCc2ccc(Cl)cc2Cl)cc1	H69AR inhibit 5.8, bCat KO growth 3.7, HUVEC prolif 384 2.6
CCOc1ccc(CN2CCN(CC(O)Cn3c4ccccc4c4ccccc43)CC2)cc1 (stereo not given)	bCat KO growth 1.5, PTEN del growth 1.6 (no result: H69AR inhibit, Fibroblast inh, Calb biofilm kill, HUVEC prolif 384)
CC(C)(C)NC(=O)c1cccc(NC(=O)c2ccco2)c1	none
O=C(Cn1c2ccccc2c(=O)c2ccccc21)N/N=C/c1ccc(N2CCCC2)c([N+](=O)[O-])c1	bCat KO growth 2.7 (no result: H69AR inhibit, Fibroblast inh, Calb biofilm kill, HUVEC prolif 384)
O=S(=O)(/C=C/c1ccccc1)n1cnc2ccccc21	H69AR inhibit 20
Cc1ccc(NC(=S)C2=C(O)c3ccccc3N(C)S2(=O)=O)cc1	none (no result: H69AR inhibit, Fibroblast inh, Calb biofilm kill, HUVEC prolif 384)
N#Cc1c(N2CCN(C(=O)c3ccccc3Cl)CC2)nc(-c2ccccc2)c2c1CCCC2	none (no result: H69AR inhibit, Fibroblast inh, Calb biofilm kill, HUVEC prolif 384)
CN1C(=O)CC(N2CCN(c3ccc(Cl)c(Cl)c3)CC2)C1=O (stereo not given)	none
CCOc1cc(S(=O)(=O)N2CC=C(c3ccc(F)cc3)CC2)c(OCC)cc1-n1cnnn1	H69AR inhibit 12, Fibroblast inh 48
O=C1/C(=C/c2ccc(N3CCOCC3)o2)SC(=Nc2ccccc2)N1CCc1c[nH]c2ccccc12	bCat KO growth 1.4, PTEN del growth 1.4 (no result: H69AR inhibit, Fibroblast inh, Calb biofilm kill, HUVEC prolif 384)
CCOc1ccc(/C=N/n2c(SC)nnc2-c2ccccc2)cc1OCC	none (no result: H69AR inhibit, Fibroblast inh, Calb biofilm kill, HUVEC prolif 384)
O=C(c1ccccc1)c1nc[nH]c1C(=O)Nc1ccccc1	H69AR inhibit 24
